Bioassay records: PubChem BioAssay, several laboratories
DSG3 Ab inh = inhibitors of pemphigus antibody binding to human desmoglein-3; P32926; DSG3-coupled beads, scFv-anti-DSG3-GFP binding, flow cytometry; hits give low values; binding (percent of control), % at 10 µM; actives 0.48% (n = 310,000); AID 588358;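 active means binding more than 3 SD below its plate's average and above zero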;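 further: hits lower antibody fragment binding to DSG3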
Arrestin-AP2 inh = inhibitors of human beta-arrestin and AP2 interaction | FITC-arrestin peptide / GST-AP2 beads, flow cytometry; AP2 beta2 appendage carries R879A mutation | AID 504490 | inhibition, % at 10 µM | actives 0.31% (n = 340,000);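 active means inhibition above a set limit, near 3 SD of compounds lacking own fluorescence, cut at about 54% in these data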;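 further: plate controls were DMSO wells for no effect and 5 µM unlabelled arrestin peptide for full effect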
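Test system: GST-tagged AP2 beta2-adaptin appendage (R879A) on 4 µm glutathione beads; also added: fluorescein-tagged arrestin peptide at 50 nM final; timing: 12 min plus 1 h, RT; signal: flow cytometry, FL1 (488/535 nm); read-out: percent drop in bead-associated FITC signal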
Efflux pump mplx = blocks antifungal efflux pumps in multiplex yeast assay | inhibition, % at 10 µM | S. cerevisiae Candida pump triplex, Nile Red efflux | actives 0.44% (n = 330,000);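 active means plate passing quality check with inhibition over a set limit, or well fluorescence over plate mean plus 4 SD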;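 further: Nile Red retained in pooled yeast measured as flow cytometry median fluorescence; 0% = buffer negative control and 100% = Enniatin B positive control; higher means more Nile Red kept so more efflux inhibition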
Neddylation inh = blocks human cullin neddylation; AID 651699; inhibition, % at 25 µM; P61081+Q13564; actives 0.58% (n = 360,000); TR-FRET cullin neddylation, biochemical; in the data active means inhibition above about 36%
Target sequence (P61081 whole entry, looked up): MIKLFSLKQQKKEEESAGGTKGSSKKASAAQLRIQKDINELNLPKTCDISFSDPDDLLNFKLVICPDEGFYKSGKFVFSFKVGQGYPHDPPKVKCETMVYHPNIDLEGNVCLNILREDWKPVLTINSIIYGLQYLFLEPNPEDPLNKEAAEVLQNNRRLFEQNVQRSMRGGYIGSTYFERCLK
Target sequence (Q13564 whole entry, looked up): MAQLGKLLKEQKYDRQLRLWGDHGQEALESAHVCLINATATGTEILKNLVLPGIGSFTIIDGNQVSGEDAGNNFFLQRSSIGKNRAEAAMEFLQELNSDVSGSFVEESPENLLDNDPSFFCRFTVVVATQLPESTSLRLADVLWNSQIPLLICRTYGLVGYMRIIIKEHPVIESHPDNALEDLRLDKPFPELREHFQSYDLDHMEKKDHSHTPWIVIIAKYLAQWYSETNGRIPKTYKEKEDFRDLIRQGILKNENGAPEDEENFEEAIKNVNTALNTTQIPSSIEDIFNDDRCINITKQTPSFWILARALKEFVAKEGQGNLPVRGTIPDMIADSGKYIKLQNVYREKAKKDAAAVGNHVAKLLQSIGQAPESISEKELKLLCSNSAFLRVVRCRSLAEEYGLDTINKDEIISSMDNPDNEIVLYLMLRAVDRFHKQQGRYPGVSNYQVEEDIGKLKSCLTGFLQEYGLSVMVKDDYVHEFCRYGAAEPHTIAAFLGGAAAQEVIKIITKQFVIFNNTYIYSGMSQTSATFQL
Yeast cmpd fluor = compound fluorescence in yeast efflux pump counter-screen | actives 4% (n = 1,700) | AID 588517 | S. cerevisiae AD/pABC3, flow cytometry | shares compounds with Efflux pump mplx | fluorescence ratio to DMSO, % at 10 µM;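 active means fluorescence ratio to DMSO above its plate's cutoff, the plate mean ratio plus 5 SD, cut at about 210% in these data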;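 further: unstained yeast with no Nile Red so the signal is compound autofluorescence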
CaMdr1 efflux inh = blocks the Candida albicans Mdr1 efflux pump in yeast; shares compounds with Efflux pump mplx; S. cerevisiae AD/CaMDR1, Nile Red efflux, flow cytometry; inhibition, % at 10 µM; actives 1% (n = 1,700); AID 588518; in the data active means inhibition above about 26%;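 further: 0% = DMSO vehicle and 100% = reference inhibitor; higher means more Nile Red retained so more efflux inhibition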
CaCdr2 efflux inh = inhibitors of Candida albicans Cdr2 efflux pump | AID 588520 | S. cerevisiae AD/CaCDR2, Nile Red retention, flow cytometry | actives 4% (n = 1,700) | shares compounds with Efflux pump mplx | Nile Red retention ratio vs DMSO, % at 10 µM; in the data active means Nile Red retention ratio vs DMSO above about 190%;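 further: higher ratio means more blocking of Cdr2 efflux of the dye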
CaCdr1 efflux inh = Candida Cdr1 efflux pump inhibition | shares compounds with Efflux pump mplx | S. cerevisiae AD/CaCDR1, Nile Red efflux, flow cytometry | inhibition, % at 10 µM | actives 1% (n = 1,700);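 active means inhibition above the screen-wide mean plus twice its standard deviation, cut at about 32% in these data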
* marks the source's active call; other numbers are inactive results; . = no result shown. Only some compounds are listed: those with a hit (about 1.7% of all), similar ones and a draw of the others.

SMILES	DSG3 Ab inh	Arrestin-AP2 inh	Efflux pump mplx	Neddylation inh	Yeast cmpd fluor	CaMdr1 efflux inh	CaCdr2 efflux inh	CaCdr1 efflux inh
Cc1nc(N)[nH]c(=O)c1CCCNc1ccc([N+](=O)[O-])cc1	120.7	-9.1	.	-43.2	.	.	.	.
COC(=O)C1=C(C(=O)OC)[C@@H]2Nc3ccccc3[C@@]23C[C@@H](C(=O)OC)N(C(=O)NC2CCCCC2)C3=N1	.	.	-0.2	.	.	.	.	.
CCN(Cc1ccncc1)C(=O)c1cccc(S(=O)(=O)N2CCCCC2)c1	107.9	25.9	0.2	-15.0	.	.	.	.
COc1cccc2c1Oc1ncccc1N(C(=O)CCC(=O)NCc1ccccc1Cl)C2	98.3	17.9	-0.1	7.8	.	.	.	.
CC1CC(C)CN(S(=O)(=O)c2cc(C(=O)O)c(Cl)s2)C1 (centres undefined)	90.5	-9.6	9.7*	6.8	101.4	-0.4	93.5	0.2
Cc1ccc(N=C2NC(=O)/C(=C\c3cccs3)S2)cc1C	.	4.1	6.8*	-1.8	101.5	0.1	133.5	0.1
Cc1c(NC(C)c2ccccc2O)c(=O)n(-c2ccccc2)n1C (centres undefined)	102.8	3.7	8.2*	-0.5	105.7	0.1	89.0	-0.1
O=C(OCc1c(-c2ccccc2)ncc2ccccc12)c1ccco1	108.1	1.7	0.4	-10.3	.	.	.	.
Cc1nc2c3ccccc3nc(NNC(=O)CCC(=O)N3CCCC(C)C3)n2n1 (centres undefined)	128.1	37.5	0.0	-1.7	.	.	.	.
COc1ccc(NC(=O)C(NC(=O)c2ccc(C)cc2)c2ccccc2)cc1 (centres undefined)	105.2	4.8	0.3*	5.0	100.3	-0.2	111.6	0.0
CN(CC(=O)O)S(=O)(=O)c1ccc(F)cc1	100.0	0.3	-0.1	-11.6	.	.	.	.
COC(=O)CCNC(=O)Cc1ccc(S(=O)(=O)N2CCCCC2)s1	104.9	32.5	.	9.6	.	.	.	.
CCOc1ccccc1/C=C/c1onc(C)c1S(=O)(=O)N1CCC(C(=O)N(CC)CC)CC1	103.7	-12.0	0.2*	3.7	105.6	-0.3	108.3	0.0
CCN(C(=O)COC(=O)c1cc(S(=O)(=O)N2CCOCC2)c(Cl)cc1Cl)C1CCS(=O)(=O)C1 (centres undefined)	97.1	17.0	0.9*	-4.5	107.8	0.0	87.3	-0.1
CC(C)c1cc(N=NC(N)=O)cc(C(C)C)c1O	100.3	-5.4	-0.1	-25.8	.	.	.	.
FC(F)(F)c1cc(Cc2nc3ccccc3n2C(CCc2ccccc2)c2nc3ccccc3[nH]2)cc(C(F)(F)F)c1 (centres undefined)	.	.	.	-6.3	.	.	.	.
CC(C)c1ccc(C2CC(=O)c3cnc(N4CCc5ccccc5C4)nc3C2)cc1 (centres undefined)	96.2	0.9	0.2	-196.5	.	.	.	.
CC(=O)c1c(COC(=O)c2ccccc2)nc2ccccc2[n+]1[O-]	100.3	3.6	1.8*	-22.7	94.8	-0.4	105.1	-0.1
Cc1ccccc1OC(=O)c1cccnc1	114.6	-9.4	-0.1	-6.9	.	.	.	.
O=C(NNc1nc2c(F)cccc2s1)C1=COCCO1	89.8	-5.5	-0.1	6.2	.	.	.	.
COc1ccc2c(ccc[n+]2[O-])c1	89.9	8.3	.	-16.1	.	.	.	.
C/C(=N\NC(=O)CO/N=C(\C)c1cccs1)c1ccc(N)cc1	100.9	-1.7	0.2	-9.4	.	.	.	.
CCc1ccc2[nH]c(O)c(N=Nc3nc(-c4ccccc4)cs3)c2c1	97.5	17.6	0.9*	-30.0	104.6	-0.1	91.4	0.0
CCC(Sc1nncn1C)C(=O)Nc1ccccc1OC (centres undefined)	99.8	-4.5	0.5*	-4.4	106.2	-0.2	95.6	0.5
COc1cc(NC(=O)C2CCCCN2)ccc1OCC(C)C (centres undefined)	103.0	3.7	0.5*	-6.3	98.2	-0.2	99.7	-0.1
